ChEMBL document CHEMBL4251576, “Synthesis and biological evaluation of curcumin inspired imidazo[1,2-a]pyridine analogues as tubulin polymerization inhibitors” (Eur J Med Chem, 2018)
Active and inactive are the calls of the source. The rule behind the calls is not given here.

Tests used:
PC-3 [1] = assay: Cell cycle arrest in human PC3 cells assessed as accumulation at subG1 phase at 2 uM after 24 hrs by propidium iodide staining-based flow cytometric method (reference value: 0.38%); format: functional
PC-3 [2] = assay: Induction of mitochondrial membrane depolarization in human PC3 cells after 24 hrs by JC1 staining-based flow cytometric method; format: functional, cell-based
4T1 = assay: Cytotoxicity against mouse 4T1 cells assessed as inhibition of cell viability after 48 hrs by MTT assay; format: functional, cell-based; conditions: 4T1, 48 h
Outline: (§1)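 Cells were seeded at 2.5‒5 x 10^3 per well in DMEM or RPMI with 10% FBS and grown 24 h at 37 °C under CO2. Compounds diluted in medium were added alongside vehicle control for 48 h. MTT (0.5 mg/mL) was added for 4 h, formazan dissolved in DMSO and absorbance read at 570 nm. IC50 is the concentration giving 50% loss of viability; mean ± SD of three experiments, each in triplicate.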

Sus scrofa [3] = organism: Sus scrofa; assay: (§2) Inhibition of tubulin polymerization in porcine brain at 10 uM after 60 mins by fluorescence assay
Outline: (§3)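 Cell-free kit assay using porcine brain tubulin (2 mg/mL) in 80 mM PIPES pH 6.9 with 2.0 mM MgCl2, 0.5 mM EGTA, 1.0 mM GTP and glycerol; compound at 10 µM final, nocodazole as positive control. Polymerization tracked over time as fluorescence of a reporter incorporated into microtubules (ex 360 nm, em 440 nm), with inhibition relative to control.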

[4] = as §2; set-up: species or system Sus scrofa; outline: as §3
Sus scrofa [5] = organism: Sus scrofa; assay: Inhibition of tubulin polymerization in porcine brain at 10 uM after 60 mins by fluorescence assay relative to control; outline: as §3
RWPE-1 = assay: Cytotoxicity against human RWPE1 cells assessed as inhibition of cell viability after 48 hrs by MTT assay; format: cell-based; conditions: RWPE-1, 48 h; outline: as §1
PC-3 [6] = assay: Cell cycle arrest in human PC3 cells assessed as accumulation at G0/G1 phase at 2 uM after 24 hrs by propidium iodide staining-based flow cytometric method (reference value: 58.41%); format: functional
PC-3 [7] = assay: Induction of apoptosis in human PC3 cells assessed as early apoptotic cells at 4 uM after 24 hrs by FITC-annexin V/propidium iodide staining-based flow cytometric method (reference value: 7.62%); format: functional
PC-3 [8] = assay: Cell cycle arrest in human PC3 cells assessed as accumulation at S phase at 2 uM after 24 hrs by propidium iodide staining-based flow cytometric method (reference value: 8.08%); format: functional
PC-3 [9] = assay: Cell cycle arrest in human PC3 cells assessed as accumulation at subG1 phase at 1 uM after 24 hrs by propidium iodide staining-based flow cytometric method (reference value: 0.38%); format: functional
PC-3 [10] = assay: Induction of apoptosis in human PC3 cells assessed as chromatin condensation at 0.5 uM after 48 hrs by acridine orange/ethidium bromide staining-based fluorescence inverted microscopic method; format: functional, cell-based
Outline: (§4)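 PC-3 cells (25000/well) grown 24 h, then exposed 48 h to 0.5, 1 or 2 µM with DMSO control. After PBS wash, stained with acridine orange and ethidium bromide (10 µg/mL each) and imaged at once by fluorescence inverted microscopy (ex 488 nm, em 530 nm, 200x).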

PC-3 [11] = assay: Cell cycle arrest in human PC3 cells assessed as accumulation at G2/M phase at 2 uM after 24 hrs by propidium iodide staining-based flow cytometric method (reference value: 33.13%); format: functional
NCI-H460 [12] = assay: Potency index, ratio of curcumin IC50 to test compound IC50 for human NCI-H460 cells; format: functional
PC-3 [13] = assay: Induction of apoptosis in human PC3 cells assessed as appearance of horse-shoe shaped nuclei at 2 uM after 48 hrs by acridine orange/ethidium bromide staining-based fluorescence inverted microscopic method; format: functional, cell-based; outline: as §4
PC-3 [14] = assay: Induction of apoptosis in human PC3 cells assessed as nuclei condensation at 1 to 2 uM after 48 hrs by DAPI staining-based fluorescence microscopic method; format: functional, cell-based
Outline: (§5)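 PC-3 cells (25000/well) adhered overnight, then treated 48 h at 1 or 2 µM. After PBS wash, fixed 20 min in 4% neutral buffered formalin, permeabilized 5 min with 0.2% Triton X, and stained 10 min at room temperature with DAPI (1 µg/mL). Nuclei viewed by fluorescence microscopy (ex 350 nm, em 460 nm, 200x).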

PC-3 [15] = assay: Induction of apoptosis in human PC3 cells assessed as late apoptotic cells at 4 uM after 24 hrs by FITC-annexin V/propidium iodide staining-based flow cytometric method (reference value: 5.75%); format: functional
[16] = Selectivity index, ratio of IC50 for human RWPE1 cells to IC50 for human PC3 cells; format: toxicity; conditions: RWPE1 cells versus PC3 cells, read-out: Ratio IC50
PC-3 [17] = assay: Induction of apoptosis in human PC3 cells assessed as necrotic cells at 2 uM after 24 hrs by FITC-annexin V/propidium iodide staining-based flow cytometric method (reference value: 0.32%); format: functional
PC-3 [18] = assay: Induction of apoptosis in human PC3 cells after 24 hrs by FITC-annexin V/propidium iodide staining-based flow cytometric method; format: functional, cell-based
PC-3 [19] = assay: Induction of mitochondrial membrane depolarization in human PC3 cells at 2 uM after 24 hrs by JC1 staining-based flow cytometric method (reference value: 11.9%); format: functional
PC-3 [20] = assay: Induction of apoptosis in human PC3 cells assessed as appearance of horse-shoe shaped nuclei at 1 to 2 uM after 48 hrs by DAPI staining-based fluorescence microscopic method; format: functional, cell-based; outline: as §5
PC-3 [21] = assay: Cell cycle arrest in human PC3 cells assessed as accumulation at G0/G1 phase at 1 uM after 24 hrs by propidium iodide staining-based flow cytometric method (reference value: 58.41%); format: functional
PC-3 [22] = assay: Induction of mitochondrial membrane depolarization in human PC3 cells at 4 uM after 24 hrs by JC1 staining-based flow cytometric method (reference value: 11.9%); format: functional
PC-3 [23] = assay: Cell cycle arrest in human PC3 cells assessed as accumulation at G2/M phase at 1 uM after 24 hrs by propidium iodide staining-based flow cytometric method (reference value: 33.13%); format: functional
DU-145 = assay: Cytotoxicity against human DU145 cells assessed as inhibition of cell viability after 48 hrs by MTT assay; format: functional, cell-based; conditions: DU-145, 48 h; outline: as §1
HGC-27 = assay: Cytotoxicity against human HGC27 cells assessed as inhibition of cell viability after 48 hrs by MTT assay; format: functional, cell-based; conditions: HGC-27, 48 h; outline: as §1
PC-3 [24] = assay: Cell cycle arrest in human PC3 cells assessed as accumulation at S phase at 1 uM after 24 hrs by propidium iodide staining-based flow cytometric method (reference value: 8.08%); format: functional
PC-3 [25] = assay: Induction of apoptosis in human PC3 cells assessed as necrotic cells at 4 uM after 24 hrs by FITC-annexin V/propidium iodide staining-based flow cytometric method (reference value: 0.32%); format: functional
PC-3 [26] = assay: Induction of apoptosis in human PC3 cells assessed as late apoptotic cells at 2 uM after 24 hrs by FITC-annexin V/propidium iodide staining-based flow cytometric method (reference value: 5.75%); format: functional
NCI-H460 [27] = assay: Cytotoxicity against human NCI-H460 cells assessed as inhibition of cell viability after 48 hrs by MTT assay; format: functional, cell-based; conditions: NCI-H460, 48 h; outline: as §1
PC-3 [28] = assay: Induction of apoptosis in human PC3 cells assessed as destructive fragmentation of nuclei at 2 uM after 48 hrs by acridine orange/ethidium bromide staining-based fluorescence inverted microscopic method; format: functional, cell-based; outline: as §4

inhibition (Sus scrofa [3]): Dose-dependent effect
IC50 [4]: 8.44 µM
inhibition (Sus scrofa [5]): 51.8%
Compound: COc1cc(OC)c(/C=C/C(=O)/C=C/c2nc3ccccn3c2-c2ccc(F)c(F)c2)c(OC)c1
Activity (PC-3 [1]): 0.74%
Activity (PC-3 [2]): Dose-dependent effect
IC50 (4T1): 1.71 µM
IC50 (RWPE-1): 4.23 µM
Activity (PC-3 [6]): 32.66%
Activity (PC-3 [7]): 7.3%
Activity (PC-3 [8]): 0.76%
Activity (PC-3 [9]): 0.57%
Activity (PC-3 [10]): Active
Activity (PC-3 [11]): 55.84%
Ratio IC50 (NCI-H460 [12]): 6.5
Activity (PC-3 [13]): Active
Activity (PC-3 [14]): Active
Activity (PC-3 [15]): 48.34%
selectivity ratio [16]: 2
Activity (PC-3 [17]): 1.32%
Activity (PC-3 [18]): Dose-dependent effect
Activity (PC-3 [19]): 23.67%
Activity (PC-3 [20]): Active
Activity (PC-3 [21]): 44.87%
Activity (PC-3 [22]): 52.3%
Activity (PC-3 [23]): 44.65%
IC50 (DU-145): 2.97 µM
IC50 (HGC-27): 2.21 µM
Activity (PC-3 [24]): 9.97%
Activity (PC-3 [25]): 3.12%
Activity (PC-3 [26]): 27.94%
IC50 (NCI-H460 [27]): 2.63 µM
Activity (PC-3 [28]): Active
